Screens: PubChem BioAssay, Broad Institute
Sampled rows, rich in hits. Any-hit rate of the full collection: about 3.1%.
HIF activator: HIF pathway transcriptional activation; U2OS HRE-luciferase reporter, luminescence; normalized: DMSO 0%, desferrioxamine 100%; 0.32% of 300,000 active; activation, % at 7.5 µM (by protocol);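 active means mean activation of at least 10% of the iron chelator positive control signal, with at least half of replicates also reaching 10%; inconclusive means mean and replicate majority disagree about reaching 10%; inactive means mean and most replicates under 10%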
Calb FLC: affects C. albicans growth with fluconazole | C. albicans CaCi-2 (fluconazole-resistant clinical isolate) + fluconazole, Alamar Blue growth, 48 h | growth inhibition, % (no concentration beside the values) | 0.57% of 300,000 active | AID 1979;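 active means growth inhibition above about 58% in most replicates, limit read from the data, passing the limit was not always enough; inconclusive means exactly half the replicates above a set limit; inactive means most replicates below a set limit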;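 further: all wells also contain fluconazole at 8 µg/ml as a sub-toxic cotreatment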
PolyA inh: blocks polyadenylation in yeast reporter cells; AID 1875; 0.02% of 300,000 active; activity score, % at 12 µM; S. cerevisiae SKY197-pL101 polyadenylation reporter, beta-gal luminescence; efflux-impaired pdr1/pdr3 knockout yeast; score 100 = 6 SD above DMSO;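 active means lowest replicate activity score at least 50, where 100 means six control SD above control mean; inconclusive means lowest score under 50 but half or more replicates reach 50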;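 further: yeast exposed to compound for 9 h at 30 °C; higher score means more reporter readthrough which indicates perturbed polyadenylation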
Beta apoptosis: blocks beta cell apoptosis; INS-1E cytokine-induced death, ATP luminescence, 48 h; percent of positive-control rescue, neutral wells zero; AID 435005; 0.8% of 300,000 active; protection from apoptosis, % (concentration not given with the values);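 active means Every replicate reaches about 75%, or at least half do and their mean reaches it too, limit read from the data; inconclusive means At least half of replicates reach the limit but their mean does not; inactive means Under half of replicates reach the limit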;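 further: higher means more ATP so stronger rescue from cytokine killing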
CSC inhib: blocks cancer stem cells. 1.1% of 300,000 active. inhibition, % at 7.5 µM. AID 2717. cancer stem cell-like cells viability, luminescence; in the data active means inhibition above about 75%; inconclusive means no clear call, values can overlap the other calls; tested in HMLE shEcad cells
T cruzi inh: blocks replication of Trypanosoma cruzi; AID 1885; inhibition, % (test concentration not listed); T. cruzi beta-gal in NIH3T3, luminescence, 90 h; 1.4% of 300,000 active;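 active means mean inhibition across valid replicates above about 55%, limit read from the data; inconclusive means mean below that limit but half or more replicates reach it; inactive means mean below it, under half of replicates reach it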;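 further: signal also drops with host cell toxicity which is not excluded here; higher percent means less beta-gal luminescence so fewer parasites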
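Read-out: Parasite load inhibition, % | Test system: Mouse NIH/3T3 fibroblasts infected with β-gal-expressing T. cruzi Tulahuen C4 | Amount: 5,000 cells/well | Medium: DMEM, 2% fetal bovine serum | Signal: GalScreen β-gal luminescence, detergent lysis, 60 min | Timing: 3 h attach, ≥90 h co-culture | Also added: Tulahuen C4 trypomastigotes, 5000/well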
A number is an active result; i = inactive; ? = inconclusive; nt = not tested or not shown.

SMILES	HIF activator	Calb FLC	PolyA inh	Beta apoptosis	CSC inhib	T cruzi inh
CC(=O)C1=C(c2ccc(Br)cc2)C(=O)c2ccccc2C1=O	i	i	i	107.2	113.9	55.0
CCOC(=O)c1c(C)[nH]c(C(=O)N/N=C/c2cc([N+](=O)[O-])ccc2O)c1C	i	i	i	i	i	i
O=C(Nc1nc(-c2ccccn2)cs1)c1ccc(S(=O)(=O)N2CCCCC2)cc1	16.2	i	i	83.0	98.5	i
Cc1ccccc1NC(=S)N/N=C/c1ccc(O)cc1O	i	i	i	86.8	i	i
CN(c1cccc(NC(=O)CN(c2ccc(Cl)c(Cl)c2)S(=O)(=O)c2ccccc2)c1)S(C)(=O)=O	i	i	i	i	i	i
COC(=O)c1c(C)n(-c2ccccc2)c2ccc(O)cc12	i	91.9	i	i	i	i
C=CCc1cccc(/C=N/NC(=O)CNc2cccc3ccccc23)c1O	i	92	i	nt	i	i
COCC1CCN(C(=O)CCc2nnc(C3(c4ccc(Cl)cc4)CCC3)o2)CC1	i	i	i	nt	i	i
CCCc1c(CC)c(=N)c2ccccc2n1C	i	i	i	i	i	72
CCOc1ccc(NC(=O)C(CC(=O)O)Cc2ccc(C)cc2)cc1 (stereo not drawn)	i	i	i	i	i	i
CCOc1ccc2ncc(C(=O)c3ccc(OC)cc3)c(N3CCN(CC)CC3)c2c1	i	i	i	i	i	i
Cc1ccn2c(Nc3ccccc3C)c(-c3ccccn3)nc2c1	12.4	i	i	94.1	i	i
CCOC(=O)N1CCN(C(=O)c2ccc(Oc3ccc([N+](=O)[O-])cc3)cc2)CC1	i	i	i	i	i	i
COc1cccc(CN2CCN(Cc3cccc4c3OCO4)CC2CCO)c1 (stereo not drawn)	i	i	i	i	i	i
CCCCCc1cc(=O)oc2c(C(CCN3CCCC(C)C3)c3cc(OC)c(OC)c(OC)c3)c(OC)cc(OC)c12 (stereo not drawn)	i	i	i	109.6	101.7	i
N#CC1=C(N)NC(SCC(=O)c2ccccc2)=C(C#N)C12CCCC2	i	i	i	i	i	i
CCC(=O)NC(c1cc(Cl)c2ccccc2c1O)C(C)C (stereo not drawn)	nt	nt	nt	i	i	nt
CCOC(=O)c1c(C)[nH]c(C(=O)N/N=C\c2ccccc2O)c1C	57	i	i	77	79	i
CCOc1ccc(NC(=O)C/C(C)=N/NC(=O)COc2ccc(Br)cc2C)cc1	i	i	i	i	nt	i
C=CCn1c(Sc2ncc([N+](=O)[O-])s2)n[nH]c1=O	i	i	i	i	106	i
COCc1cc(CN2CCCC(C(=O)c3cccc(C(F)(F)F)c3)C2)ccc1OC (stereo not drawn)	i	i	i	i	i	66
O=C(CSc1nnc(-c2cccc(F)c2)o1)N1CCCC1	i	i	i	i	i	i
Cc1c2c(n3c(nc4ccccc43)c1C#N)N(CCCN(C)C)CC2	i	i	i	i	i	63
CN(C)CCNS(=O)(=O)c1ccc(N2CCc3ccccc32)c([N+](=O)[O-])c1	i	i	i	i	i	i
O=C(c1ccc2c3n(nc2c1)-c1ccccc1CO3)N1CCOCC1	i	i	i	nt	98.0	i
SMILES	HIF activator	Calb FLC	PolyA inh	Beta apoptosis	CSC inhib	T cruzi inh
CCN(CC)CCNc1ncnc2c1sc1nc(N3CCOCC3)c3c(c12)CC(C)(C)SC3	i	i	i	103.2	?	i
Cc1nc2sc(C(c3cccc(F)c3)N3CCCCC3)c(O)n2n1 (stereo not drawn)	i	i	i	i	i	i
CCc1nnc(SCc2ccc([N+](=O)[O-])cc2)nc1CC	i	i	i	i	i	i
NC(=O)c1ccccc1NC(=O)c1ccccc1Cl	i	i	i	i	i	i
C(=N\NC1=Nc2cccc3cccc1c23)/c1ccccn1	i	94	i	nt	nt	65
CCCN(CCC)CCNC(=O)C1CCN(Cc2nc(-c3ccc(Cl)cc3)oc2C)CC1	i	i	i	i	i	72.5
Cc1cc(/C=N/n2c(COc3ccccc3C)nc3ccccc3c2=O)c(O)c([N+](=O)[O-])c1	i	90.7	i	79.4	i	66.6
Nc1ccccc1-n1cccc1	i	i	i	i	i	i
CN(c1cccc(NC(=O)CN(c2ccc(C34CC5CC(CC(C5)C3)C4)cc2)S(C)(=O)=O)c1)S(C)(=O)=O	i	i	i	i	i	65.3
